From paper PMC7986984 (Brain, behavior, and immunity, 2020)
Where two headings read alike, the source gives them in different places.

What was measured:
[1] = type: in vivo, mice; conditions: male, mouse, brain, po; for AUC: over 24 h; for Cmax: n = 6 +/- SEM
[2] = tested on: THP-1 cells; assay: qPCR gene expression in THP-1 cells of the LPS-challenged coculture; type: cell-based, human; conditions: TMF-treated vs. untreated
[3] = type: in vivo, mice; conditions: male, mouse, plasma, po; for AUC: over 24 h
[4] = tested on: IL-1β; assay: IL-1β production; type: cell-based, human; conditions: LPS +, ELISA, metabolites 250 ng/mL
In short: (§1)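 Caco-2 grown 18 days on 8 μm transwells to TEER 500 ohm×cm2, set over THP-1 differentiated with PMA (15 nM, 48 h). Pretreatment 24 h with fermented supernatant (50 μL/1 mL) or metabolites (250 ng/mL), with or without AHR antagonist TMF. Challenge with LPS 1 μg/ml, IFN-γ and ATP in both compartments. Read-outs: TEER before and after; kynurenine by chemical assay, % control; IL-1β by ELISA, fold over untreated. n = 4 wells; t-test.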

[5] = molecular target: T1, aryl hydrocarbon receptor (AHR) (Homo sapiens, UniProt P35869); type: cell-based; conditions: for dependence of the beneficial / anti-inflammatory activity on AHR signaling: LPS-challenged coculture with AHR antagonist TMF; for anti-inflammatory effects (TEER, cytotoxicity, kynurenine, Il-1β gene expression), correlated to Cyp1a1 mRNA expression: LPS-treated coculture, two concentrations (Table S8)
T1 sequence (P35869 11-848): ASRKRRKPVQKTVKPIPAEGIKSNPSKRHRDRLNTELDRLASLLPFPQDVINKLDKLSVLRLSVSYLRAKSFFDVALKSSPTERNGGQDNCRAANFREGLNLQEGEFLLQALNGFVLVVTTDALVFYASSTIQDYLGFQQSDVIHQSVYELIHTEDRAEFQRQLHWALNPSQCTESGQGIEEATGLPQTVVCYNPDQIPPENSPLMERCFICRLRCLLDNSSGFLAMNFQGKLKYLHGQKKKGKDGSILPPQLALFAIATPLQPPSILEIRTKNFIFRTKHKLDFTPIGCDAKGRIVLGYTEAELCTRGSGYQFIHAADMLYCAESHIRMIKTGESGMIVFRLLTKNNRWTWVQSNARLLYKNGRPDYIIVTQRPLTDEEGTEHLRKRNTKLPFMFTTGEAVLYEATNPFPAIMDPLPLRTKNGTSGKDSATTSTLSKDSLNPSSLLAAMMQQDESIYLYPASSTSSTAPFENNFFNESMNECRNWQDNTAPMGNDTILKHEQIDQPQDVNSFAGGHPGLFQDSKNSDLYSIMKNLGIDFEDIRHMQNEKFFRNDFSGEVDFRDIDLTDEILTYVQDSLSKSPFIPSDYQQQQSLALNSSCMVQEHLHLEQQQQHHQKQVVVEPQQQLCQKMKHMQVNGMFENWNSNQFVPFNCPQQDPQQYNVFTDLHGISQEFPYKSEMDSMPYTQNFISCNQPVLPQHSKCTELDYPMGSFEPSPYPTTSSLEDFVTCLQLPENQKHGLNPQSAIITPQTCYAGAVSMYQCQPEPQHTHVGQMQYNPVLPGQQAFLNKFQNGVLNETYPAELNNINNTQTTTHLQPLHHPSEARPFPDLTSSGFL
In short: as §1

[6] = tested on: Kynurenine; assay: Kynurenine production; type: cell-based, human; conditions: LPS +, metabolites 250 ng/mL
In short: as §1

[7] = tested on: Caco-2 / THP-1 coculture; assay: Transepithelial electrical resistance; type: cell-based, human; conditions: LPS +, TMF + (AHR antagonist); metabolites 250 ng/mL
In short: as §1

[8] = TMF −, fold change from untreated controls

| Structure (SMILES) | AUC ([1]; Chronic BDPP) | AUC ([1]; Chronic Synbiotic) | Cmax ([1]; Chronic BDPP) | Cmax ([1]; Chronic Synbiotic) | Tmax ([1]; Chronic BDPP) | Tmax ([1]; Chronic Synbiotic) | Tlr4 expression in TMF-treated cultures [2] | AUC ([3]; Chronic BDPP) | AUC ([3]; Chronic Synbiotic) | Tmax ([3]; Chronic BDPP) | Tmax ([3]; Chronic Synbiotic) | IL-1β(Fold Change) ([4]; TMF +) | IL-1β(Fold Change) [4, 8] | dependence of the beneficial / anti-inflammatory activity on AHR signaling [5] | anti-inflammatory effects (TEER, cytotoxicity, kynurenine, Il-1β gene expression), correlated to Cyp1a1 mRNA expression [5] | Kynurenine (% Change) ([6]; TMF +) | TEER (% Control) [7] | Kynurenine (% Change) ([6]; TMF −) |
| --- | --- | --- | --- | --- | --- | --- | --- | --- | --- | --- | --- | --- | --- | --- | --- | --- | --- | --- |
| O=C(O)Cc1ccc(O)cc1 [4-HPAA, 4-Hydroxyphenylacetic acid] | 1350 ng·h/mL | 1650 ng·h/mL | 66.8 ± 4.7 ng/mL | 108 ± 6.5 ng/mL | 60 min | 60 min | suppressed | 3760 ng·h/mL | 4460 ng·h/mL | 30 min | 18 min | 9.8 ± 0.4τ ^** Fold Change | 5.2 ± 0.6τ Fold Change | abrogated by TMF | dose-dependent anti-inflammatory effects | 120.7 ± 7.9 % Change | 70.2 ± 2.0 % Control |  |
| O=C(O)CCc1ccc(O)cc1 [4-HPPA, 3-(4-Hydroxyphenyl)propionic acid] |  |  |  |  |  |  | suppressed | 406 ng·h/mL | 2170 ng·h/mL | 30 min | 18 min | 9.1 ± 0.0τ ^** Fold Change | 6.4 ± 0.3τ Fold Change | abrogated by TMF | dose-dependent anti-inflammatory effects | 134.3 ± 3.2 % Change | 72.3 ± 2.0 % Control | 102.0 ± 2.2τ % Change |
| O=C(O)/C=C/c1ccc(O)c(O)c1 [CA, Caffeic acid] |  |  |  |  |  |  | suppressed | 52.8 ng·h/mL | 51.4 ng·h/mL | 18 min | 18 min | 10.3 ± 0.3τ ^** Fold Change | 4.0 ± 0.3τ Fold Change | abrogated by TMF | dose-dependent anti-inflammatory effects | 144.1 ± 6.4 % Change | 73.2 ± 0.9 % Control | 98.6 ± 7.7τ % Change |
| O=c1c(O)c(-c2ccc(O)cc2)oc2cc(O)cc(O)c12 [KAMF, Kaempferol] | 87.2 ng·h/mL | 288 ng·h/mL | 25.3 ± 9.6 ng/mL | 23 ± 2.6 ng/mL | 18 min | 60 min |  | 3.5 ng·h/mL | 38.2 ng·h/mL | 18 min | 30 min | 10.1 ± 0.7τ Fold Change | 8.4 ± 0.2τ Fold Change | independent of AHR signaling | dose-dependent anti-inflammatory effects | 131.7 ± 3.9 % Change | 75.5 ± 2.1 % Control | 151.0 ± 3.7 % Change |
